Screens (PubChem)
PGC1a acetyl up: compounds raising PGC1a acetylation signal, primary screen, PGC1a modulator project, cell-based, U2OS, AlphaScreen, signal-increasing mode | overnight | activation, % at 15.6 µM | 0.21% of 350,000 active | AID 651723, 2012;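 active means every replicate reaching activation of at least 50%, whatever the mean replicate activation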;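 further: hits raise the AlphaScreen acetylation signal above neutral controls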
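System – flag-PGC1a/GCN5 U2OS cells · Quantity – 7000 U2OS cells per well · Signal – AlphaScreen proximity luminescence, anti-acetyl-lysine antibody · Schedule – overnight compound treatment, 37 °C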
Hep G6PC suppr: suppressors of forskolin-stimulated G6PC mRNA, dose response, PGC-1a acetylation activator project, cell-based, hepatocytes, RT-qPCR, cherry-picked samples. shares compounds with PGC1a acetyl up. primary mouse hepatocytes. G6PC suppression (normalized activity, % of positive control; higher = more suppression), % at 26 µM. 240 tested, under 10 active. AID 743463, 2014;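 active means dose curves showing G6PC suppression whose half-maximal dose is at most twice the top valid dose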;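 further: G6PC expression relative to GAPDH housekeeping gene as delta delta Ct; 0% = median of neutral control wells and 100% = median of positive control wells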
Hep PCK1 suppr: suppression of PCK1 mRNA in primary hepatocytes, dose response, PGC-1a acetylation activator project, cell-based, primary mouse hepatocytes, RT-qPCR, cherry-pick; shares compounds with PGC1a acetyl up; forskolin-stimulated; PCK1 expression decrease, unspecified at 26 µM; 230 tested, under 10 active; AID 743465, 2014;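 active means compounds lowering PCK1 expression whose fitted half-maximal concentration is at most twice the top tested dose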;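 further: values are delta delta Ct of PCK1 relative to GAPDH; higher delta delta Ct means lower PCK1 expression so positive values indicate hits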
Hep PGC-1a down: suppression of PGC-1a mRNA in primary hepatocytes, dose response, PGC-1a acetylation activator project, cell-based, primary mouse hepatocytes, RT-qPCR, cherry-pick | shares compounds with PGC1a acetyl up | max activity (PGC-1a expression decrease), % | 240 tested, under 10 active | PGC-1a mRNA qPCR, forskolin; top dose 26 µM;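 active means compound lowering PGC-1a expression with fitted half-maximal concentration at most twice its top tested dose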;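 further: 0% = neutral control wells median and 100% = positive control wells median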
* = called active by the depositor; i = inactive; ? = inconclusive; [ ] = dose if it differs, or a comment. The list is a sample of the results.

SMILES	PGC1a acetyl up	others
CC(=O)c1ccc(OCC(=O)OCC(=O)Nc2sccc2C(N)=O)cc1	56*	Hep G6PC suppr=9;Hep PCK1 suppr=17[8 µM];Hep PGC-1a down=58
CC(C)(C)OC(=O)NCCc1nnc(SCc2ccc(Cl)cc2)o1	-41
O=C(CC(C(=O)O)c1c[nH]c2ccccc12)c1ccccc1 (centres undefined)	-81
Cc1ccc(NC(=O)c2ccc([N+](=O)[O-])o2)cc1S(=O)(=O)N1CCOCC1	191*
O=C(/C=C/c1cccnc1)/C=C/c1cccnc1	-81
Cn1c(CCN2CCCCC2)nc2cc(NS(=O)(=O)c3ccccc3)ccc21	64*
C[C@@H]1CN([C@H](C)CO)C(=O)CCCn2cc(nn2)CO[C@@H]1CN(C)C(=O)NC1CCCC1	-46
CC(=O)Nc1ccc(OS(=O)(=O)c2ccc(C)cc2C)cc1	-48
CC(C)CC#Cc1cnc2c(c1)C(=O)N([C@@H](C)CO)C[C@@H](C)[C@H](CN(C)C(=O)c1ccccc1)O2	-49
COc1ccc(-c2cc(C(=O)N/N=C/c3cc(OC)c(OC)cc3OC)c3ccccc3n2)cc1	-45
O=C(c1ccc(F)cc1)N1CC(=O)N2[C@H](CO)[C@@H](c3ccc(C#CCC4CCCC4)cc3)[C@@H]2C1	-49
O=C(O)c1ccc2c(c1)OCCCO2	-44
CC(=O)c1cccc(N(C(=O)Cn2nnc3ccccc32)C(C(=O)NCc2ccccc2)c2ccccn2)c1 (centres undefined)	?	Hep G6PC suppr=-29;Hep PCK1 suppr=-11;Hep PGC-1a down=-33
CCn1c(SCC(N)=O)nnc1C(C)C	-44
CCN1CCN(c2ncc(C(=O)Nc3cc(Cl)ccc3OC)c3ccccc23)CC1	-93	Hep G6PC suppr=272[8 µM];Hep PCK1 suppr=?;Hep PGC-1a down=110
CO[C@H]1CN(C)C(=O)c2cc(NC(=O)Nc3ccc(Cl)cc3)ccc2OC[C@H](C)NC[C@@H]1C	-43
C/C(=N\NC(=O)c1cc(C)[nH]n1)c1ccc(-c2ccccc2)cc1	-79
O=Nc1c(O)c2ccccc2c2ccccc12	-45
C[C@@H](C(=O)Nc1cc(C(F)(F)F)ccc1N1CCOCC1)N1C(=O)C2CC=CCC2C1=O (some centres undefined)	-41
Cc1cnc2c(C(=O)O)cnn2c1	-52
N#Cc1c(-c2ccccc2)c(-c2ccccc2)nn(CC(=O)NNC(=O)Nc2ccc(Cl)cc2)c1=O	-40
Nc1c(C(=O)Nc2ccccc2)c2nc3ccccc3nc2n1CCCN1CCOCC1	57*	Hep G6PC suppr=197;Hep PCK1 suppr=106;Hep PGC-1a down=-12
O=C(COc1ccc(Cl)cc1)NCCCNC(=O)c1cccnc1	112*	Hep G6PC suppr=-17;Hep PCK1 suppr=11;Hep PGC-1a down=58
COC(=O)[C@]1(Cc2ccccc2)N=C(c2ccc(OCCCO)cc2)O[C@@H]1c1ccccc1	77*
O=[N+]([O-])c1ccc(Oc2ccc(F)cc2)c2ccncc12	-43
SMILES	PGC1a acetyl up	others
C[C@@H]1CN([C@H](C)CO)C(=O)c2cc(N(C)C)ccc2O[C@@H](C)CCCCO[C@H]1CN(C)C(=O)Cc1ccccc1	119*	Hep G6PC suppr=14[23.5 µM];Hep PCK1 suppr=53[23.5 µM];Hep PGC-1a down=103
Cc1ccc(-c2nnc(Nc3ccc4c(c3)OCO4)c3ccccc23)cc1S(=O)(=O)NCCO	94*	Hep G6PC suppr=44;Hep PCK1 suppr=113;Hep PGC-1a down=63
O=C(COCc1cc(-c2ccc3c(c2)OCO3)on1)Nc1cccnc1	94*	Hep G6PC suppr=3;Hep PCK1 suppr=43;Hep PGC-1a down=?
CC(C)(C)OC(=O)N1CCCC(C(=O)Nc2cccc(C(=O)NCc3ccccc3)c2)C1 (centres undefined)	64*
C[C@@H]1CN([C@@H](C)CO)C(=O)c2c(c3ccccc3n2C)-c2ccccc2CO[C@@H]1CN(C)C(=O)Nc1ccccc1C(F)(F)F	74*	Hep G6PC suppr=5;Hep PCK1 suppr=39;Hep PGC-1a down=86
O=C(OCc1cnc(Cl)s1)c1cccs1	-94
Cc1ccc2[nH]c(=O)c(CN(Cc3ccc4c(c3)OCO4)Cc3nnnn3C3CCCC3)cc2c1	58*	Hep G6PC suppr=27;Hep PCK1 suppr=85;Hep PGC-1a down=65
CC(=O)c1cccc(N(C(=O)c2cnccn2)C(C(=O)NCc2ccccc2)c2ccco2)c1 (centres undefined)	96*	Hep G6PC suppr=45;Hep PCK1 suppr=129;Hep PGC-1a down=188
Cc1c(Cl)cccc1Nc1ncccc1C(=O)O	-56
C[C@@H]1CN([C@H](C)CO)C(=O)CCCn2cc(nn2)CO[C@@H]1CN(C)C(=O)Nc1cccc2ccccc12	-50
Fc1cccc(CN2C[C@@H]3N[C@H](C2)[C@@H]3c2ccc(-c3cccc(F)c3)cc2)c1	-99
COc1cccc(S(=O)(=O)N2C[C@@H]3N[C@H](C2)C3c2ccc(-c3ccccc3C)cc2)c1 (some centres undefined)	242*
CC1CC(NS(=O)(=O)c2cccs2)CC(C)(C)C1 (centres undefined)	265*	Hep G6PC suppr=99;Hep PCK1 suppr=69;Hep PGC-1a down=157
Cc1ccc(S(=O)(=O)N/N=C/c2c[nH]c3ccccc23)cc1	-105
CCN(CC)c1ccc(NC(=O)c2cc(OC)cc(OC)c2)c(C)c1	99*
CC1=C(C(N)=O)C(c2cccnc2)n2nc(-c3cccc(Cl)c3)nc2N1 (centres undefined)	93*	Hep G6PC suppr=15;Hep PCK1 suppr=30;Hep PGC-1a down=91
O=C1C=CC2(C=C1)O[C@H](Cc1ccccc1)[C@@H](Cc1ccccc1)O2	-41
CO[C@@H]1CN(C)C(=O)c2cc(NC(C)=O)ccc2OC[C@H](C)N(Cc2cc(F)ccc2F)C[C@H]1C	-55
CCN(CC)Cc1c(O)ccc2c([N+](=O)[O-])c(C)n(-c3ccc(OC)cc3)c12	-46
Cc1cccc(NC(=O)CNC(=O)Cn2ncc(Cl)c(Cl)c2=O)c1C	-51
COc1ccccc1-c1ccc2c(c1)O[C@@H](CN(C)Cc1ccc3c(c1)OCO3)[C@@H](C)CN([C@@H](C)CO)S2(=O)=O	65*	Hep G6PC suppr=553;Hep PCK1 suppr=110;Hep PGC-1a down=54
CN(C[C@H]1N[C@@H](CO)[C@@H]1c1ccc(C2=CCCC2)cc1)C(=O)c1ccc(F)cc1	-79
COc1ccccc1C1c2c(C)nn(-c3ccccc3)c2NC(=O)C1NC(=O)c1ccccc1 (centres undefined)	-48
COc1ccc(N=C2C(=Nc3ccc(OC)cc3)N(c3ccc(OC)cc3)C(=S)N2C(=O)c2ccc(OC)cc2)cc1	-46
Cc1ccc(NC(=O)COC(=O)COc2ccc(Cl)cc2)c([N+](=O)[O-])c1	-40
SMILES	PGC1a acetyl up	others
COc1ccc(S(=O)(=O)N[C@H]2CC[C@@H](CCNC(=O)c3ccccc3F)O[C@@H]2CO)cc1	-52
O=C1C=C(c2cc3ccccc3s2)CCC1	58*
COc1cccc(-n2c(Cc3cc(=O)[nH]c(=O)[nH]3)nnc2SCc2cccc(C(F)(F)F)c2)c1	-42
CCCOc1ccc(C(=O)Nc2cccnc2)cc1	77*	Hep G6PC suppr=-38;Hep PCK1 suppr=57;Hep PGC-1a down=54
CCN(CC)CC(=O)N1c2ccccc2CCc2ccc(NC(=O)c3cc(OC)c(OC)c(OC)c3)cc21	-41	Hep G6PC suppr=i;Hep PCK1 suppr=?;Hep PGC-1a down=131
Cc1ccc(S(=O)(=O)NC(CC(C)C)C(=O)N2CCCCCCC2)cc1 (centres undefined)	64*	Hep G6PC suppr=7;Hep PCK1 suppr=77;Hep PGC-1a down=77
COc1ccc(NC(=O)N[C@@H]2C=C[C@@H](CC(=O)NCc3ccccn3)O[C@@H]2CO)cc1	-48
C[C@@H]1CN([C@@H](C)CO)C(=O)c2cc(C#CCN(C)C)cnc2O[C@@H]1CN(C)S(=O)(=O)c1cn(C)cn1	-68
COc1ccc(N(C(=O)c2snc(C(N)=O)c2N)C(C(=O)NC2CCCCC2)c2ccc(F)cc2)c(OC)c1 (centres undefined)	?	Hep G6PC suppr=-20[8 µM];Hep PCK1 suppr=119;Hep PGC-1a down=72
Cc1ccc(Cl)c(Cn2cnc3c(cnn3C(C)(C)C)c2=O)c1F	-48
